Source: ChEMBL document CHEMBL1144684, “Evaluation of a series of naphthamides as potent, orally active vascular endothelial growth factor receptor-2 tyrosine kinase inhibitors” (J Med Chem, 2008)
In brackets after ≈: the same amount, converted by molar mass. Activity calls are given as the source filed them. No cut-off for these calls is given here.

How the values were obtained:
Angiopoietin-1 receptor = Angiopoietin-1 receptor (Homo sapiens, UniProt Q02763); test: Inhibition of Tie2
Aurora kinase A = target: T1, Aurora kinase A (Homo sapiens, UniProt O14965); test: Inhibition of Aurora A
T1 sequence (O14965 whole entry): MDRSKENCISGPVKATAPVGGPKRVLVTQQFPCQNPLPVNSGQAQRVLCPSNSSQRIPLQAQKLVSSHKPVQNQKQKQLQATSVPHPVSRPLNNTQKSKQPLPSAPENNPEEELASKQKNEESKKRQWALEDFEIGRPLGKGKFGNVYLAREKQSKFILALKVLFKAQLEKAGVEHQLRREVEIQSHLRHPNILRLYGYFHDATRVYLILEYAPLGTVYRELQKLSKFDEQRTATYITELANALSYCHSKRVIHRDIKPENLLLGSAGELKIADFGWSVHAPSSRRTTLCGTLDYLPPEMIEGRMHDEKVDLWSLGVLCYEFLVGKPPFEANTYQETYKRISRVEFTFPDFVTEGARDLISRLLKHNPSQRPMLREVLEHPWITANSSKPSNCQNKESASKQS

HUVEC [1] = test: Inhibition of bFGF-induced proliferation of HUVEC; type: functional, cell-based; conditions: Homo sapiens
Outline: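 HUVEC seeded at 3000/well in DMEM with 10% FBS, 22 h; 2 h preincubation with serial compound dilutions, then 50 ng/mL VEGF or 20 ng/mL bFGF for 72 h at 37 °C. Freeze–thaw, CyQuant DNA dye read-out; IC50 by four-parameter logistic fit, averaged over ≥2 experiments.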

HUVEC [2] = test: Inhibition of VEGF-induced proliferation of HUVEC; type: functional, cell-based; conditions: Homo sapiens
[3] = target: Tyrosine-protein kinase Lck (Homo sapiens, UniProt P06239); test: Inhibition of Lck
[4] = target: Hepatocyte growth factor receptor (Homo sapiens, UniProt P08581); test: Inhibition of c-Met
Aurora kinase B = Aurora kinase B (Homo sapiens, UniProt Q96GD4); test: Inhibition of Aurora B
[5] = target: Vascular endothelial growth factor receptor 2 (Homo sapiens, UniProt P35968)
[6] = Aqueous solubility in 0.01 N Hcl; type: physicochemical
HUVEC [7] = test: Selectivity of IC50 for VEGF-induced proliferation over IC50 for bFGF-induced proliferation of HUVEC; type: functional, Homo sapiens
Outline: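 HUVECs were seeded at 3000 cells/well in DMEM/10% FBS with pen/strep and cultured for 22 h. They were preincubated 2 h with serially diluted compound, then stimulated with 50 ng/mL VEGF or 20 ng/mL bFGF for 72 h at 37 °C, 5% CO2. Cells were washed, frozen at -70 °C and stained with CyQuant. IC50s came from a four-parameter logistic fit, averaged over ≥2 experiments; the VEGF IC50 was compared against the bFGF IC50.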

[8] = AUC (0 to infinity) in Sprague-Dawley rat at 2 mg/kg, po; type: ADME, organism-based; parameters: time infinity, dose 2 mg/kg, route oral; conditions: plasma
Outline: (§1)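 Male Sprague–Dawley rats dosed iv via femoral vein as DMSO solution (1 or 0.5 mg/kg) or po by gavage as OraPlus suspension (pH 2.0–2.2 with methanesulfonic acid; 10 or 2 mg/kg). Serial jugular blood over 12–24 h; plasma acetonitrile precipitation, LC-MS/MS (MRM) with internal standard; noncompartmental parameters.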

[9] = Oral bioavailability in Sprague-Dawley rat at 2 mg/kg; type: ADME, organism-based; conditions: in vivo
Outline: (§2)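 Male Sprague–Dawley rats dosed iv at 0.5 mg/kg as DMSO solution or po at 2 mg/kg as suspension in 100% OraPlus. Serial jugular blood, plasma LC-MS/MS quantitation, noncompartmental analysis.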

[10] = Clearance in Sprague-Dawley rat at 0.5 mg/kg, iv; type: ADME, organism-based; parameters: dose 0.5 mg/kg, route intravenous; conditions: in vivo; outline: as §1
[11] = Tmax in Sprague-Dawley rat at 2 mg/kg, po; type: ADME, organism-based; parameters: dose 2 mg/kg, route oral; conditions: in vivo; outline: as §2
[12] = Intrinsic clearance in rat liver microsomes at 1 uM; type: ADME, Microsome; conditions: read-out: Stability
Outline: (§3)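 Human or rat liver microsomes (0.25 mg protein/mL) with 1 mM NADPH, 2 mM MgCl2 in 50 mM potassium phosphate pH 7.4 at 37 °C; compound 1 µM final. Sampled 0–40 min into acetonitrile, LC-MS/MS; ln % remaining vs time slope gives T1/2; CLint = (0.693/T1/2)/0.25 mg/mL.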

[13] = Half life in Sprague-Dawley rat at 0.5 mg/kg, iv; type: ADME, organism-based; parameters: dose 0.5 mg/kg, route intravenous; conditions: in vivo; outline: as §1
[14] = Intrinsic clearance in human liver microsomes at 1 uM; type: ADME, Microsome; conditions: read-out: Stability; outline: as §3
[15] = Cmax in Sprague-Dawley rat at 2 mg/kg, po; type: ADME, organism-based; parameters: dose 2 mg/kg, route oral; conditions: in vivo; outline: as §1
[16] = Volume of distribution at steady state in Sprague-Dawley rat at 0.5 mg/kg, iv; type: ADME, organism-based; parameters: dose 0.5 mg/kg, route intravenous; conditions: in vivo, read-out: Vdss; outline: as §2
[17] = target: Vascular endothelial growth factor receptor 3 (Homo sapiens) (UniProt P35916); test: Inhibition of human VEGFR3

Chain of Angiopoietin-1 receptor (Q02763 whole entry): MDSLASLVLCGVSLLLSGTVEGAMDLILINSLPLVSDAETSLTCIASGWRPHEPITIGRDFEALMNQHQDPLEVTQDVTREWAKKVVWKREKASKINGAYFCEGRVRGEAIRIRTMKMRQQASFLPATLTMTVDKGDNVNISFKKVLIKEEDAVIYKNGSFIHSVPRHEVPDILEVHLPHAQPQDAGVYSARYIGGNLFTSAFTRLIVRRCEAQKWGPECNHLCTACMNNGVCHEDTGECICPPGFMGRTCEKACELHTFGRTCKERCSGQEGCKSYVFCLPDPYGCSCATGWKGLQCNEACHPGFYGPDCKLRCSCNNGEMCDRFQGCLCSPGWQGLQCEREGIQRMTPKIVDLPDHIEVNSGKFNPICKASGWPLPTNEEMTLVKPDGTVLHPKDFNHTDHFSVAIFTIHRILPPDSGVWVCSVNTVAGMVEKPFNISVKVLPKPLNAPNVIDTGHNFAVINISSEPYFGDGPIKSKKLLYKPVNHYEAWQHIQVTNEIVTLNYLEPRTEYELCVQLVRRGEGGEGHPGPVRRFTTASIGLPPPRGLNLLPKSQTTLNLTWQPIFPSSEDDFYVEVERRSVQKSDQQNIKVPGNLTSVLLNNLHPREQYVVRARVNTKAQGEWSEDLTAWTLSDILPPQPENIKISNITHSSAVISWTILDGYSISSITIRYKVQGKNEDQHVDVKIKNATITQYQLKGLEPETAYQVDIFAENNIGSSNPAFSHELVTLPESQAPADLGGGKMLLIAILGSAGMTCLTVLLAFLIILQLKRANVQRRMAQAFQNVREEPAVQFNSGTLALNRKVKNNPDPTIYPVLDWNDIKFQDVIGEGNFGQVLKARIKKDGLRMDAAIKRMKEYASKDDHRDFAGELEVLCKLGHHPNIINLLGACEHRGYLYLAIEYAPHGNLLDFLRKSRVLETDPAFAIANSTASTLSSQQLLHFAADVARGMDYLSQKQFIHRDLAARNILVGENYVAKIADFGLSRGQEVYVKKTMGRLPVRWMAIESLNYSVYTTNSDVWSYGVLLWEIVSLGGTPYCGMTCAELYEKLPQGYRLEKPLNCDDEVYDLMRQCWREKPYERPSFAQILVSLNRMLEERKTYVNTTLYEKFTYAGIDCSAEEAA
Chain of Tyrosine-protein kinase Lck (P06239 whole entry): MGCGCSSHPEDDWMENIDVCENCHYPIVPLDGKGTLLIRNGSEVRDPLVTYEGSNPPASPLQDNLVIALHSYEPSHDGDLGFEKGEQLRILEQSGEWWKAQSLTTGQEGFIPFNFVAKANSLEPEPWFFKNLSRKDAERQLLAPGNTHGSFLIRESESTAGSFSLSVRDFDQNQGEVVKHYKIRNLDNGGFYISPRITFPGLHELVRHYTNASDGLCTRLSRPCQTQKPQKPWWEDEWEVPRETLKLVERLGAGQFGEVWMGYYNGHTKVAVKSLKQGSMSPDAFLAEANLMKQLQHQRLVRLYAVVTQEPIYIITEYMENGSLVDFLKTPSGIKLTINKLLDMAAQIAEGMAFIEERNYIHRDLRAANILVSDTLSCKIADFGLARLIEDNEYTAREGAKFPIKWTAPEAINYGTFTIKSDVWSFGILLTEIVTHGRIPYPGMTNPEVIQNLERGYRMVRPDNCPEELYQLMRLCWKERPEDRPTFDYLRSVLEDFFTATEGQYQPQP
Chain of Aurora kinase B (Q96GD4 whole entry): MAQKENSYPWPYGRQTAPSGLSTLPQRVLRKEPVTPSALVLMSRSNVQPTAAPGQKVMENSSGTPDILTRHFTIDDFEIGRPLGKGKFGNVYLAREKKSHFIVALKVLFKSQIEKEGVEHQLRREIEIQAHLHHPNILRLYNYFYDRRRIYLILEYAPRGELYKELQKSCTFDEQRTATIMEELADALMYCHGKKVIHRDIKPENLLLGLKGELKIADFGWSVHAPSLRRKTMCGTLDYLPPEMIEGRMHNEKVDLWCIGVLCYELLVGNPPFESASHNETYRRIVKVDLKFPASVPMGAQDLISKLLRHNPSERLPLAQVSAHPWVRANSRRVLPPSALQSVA
Chain of Hepatocyte growth factor receptor (P08581 whole entry): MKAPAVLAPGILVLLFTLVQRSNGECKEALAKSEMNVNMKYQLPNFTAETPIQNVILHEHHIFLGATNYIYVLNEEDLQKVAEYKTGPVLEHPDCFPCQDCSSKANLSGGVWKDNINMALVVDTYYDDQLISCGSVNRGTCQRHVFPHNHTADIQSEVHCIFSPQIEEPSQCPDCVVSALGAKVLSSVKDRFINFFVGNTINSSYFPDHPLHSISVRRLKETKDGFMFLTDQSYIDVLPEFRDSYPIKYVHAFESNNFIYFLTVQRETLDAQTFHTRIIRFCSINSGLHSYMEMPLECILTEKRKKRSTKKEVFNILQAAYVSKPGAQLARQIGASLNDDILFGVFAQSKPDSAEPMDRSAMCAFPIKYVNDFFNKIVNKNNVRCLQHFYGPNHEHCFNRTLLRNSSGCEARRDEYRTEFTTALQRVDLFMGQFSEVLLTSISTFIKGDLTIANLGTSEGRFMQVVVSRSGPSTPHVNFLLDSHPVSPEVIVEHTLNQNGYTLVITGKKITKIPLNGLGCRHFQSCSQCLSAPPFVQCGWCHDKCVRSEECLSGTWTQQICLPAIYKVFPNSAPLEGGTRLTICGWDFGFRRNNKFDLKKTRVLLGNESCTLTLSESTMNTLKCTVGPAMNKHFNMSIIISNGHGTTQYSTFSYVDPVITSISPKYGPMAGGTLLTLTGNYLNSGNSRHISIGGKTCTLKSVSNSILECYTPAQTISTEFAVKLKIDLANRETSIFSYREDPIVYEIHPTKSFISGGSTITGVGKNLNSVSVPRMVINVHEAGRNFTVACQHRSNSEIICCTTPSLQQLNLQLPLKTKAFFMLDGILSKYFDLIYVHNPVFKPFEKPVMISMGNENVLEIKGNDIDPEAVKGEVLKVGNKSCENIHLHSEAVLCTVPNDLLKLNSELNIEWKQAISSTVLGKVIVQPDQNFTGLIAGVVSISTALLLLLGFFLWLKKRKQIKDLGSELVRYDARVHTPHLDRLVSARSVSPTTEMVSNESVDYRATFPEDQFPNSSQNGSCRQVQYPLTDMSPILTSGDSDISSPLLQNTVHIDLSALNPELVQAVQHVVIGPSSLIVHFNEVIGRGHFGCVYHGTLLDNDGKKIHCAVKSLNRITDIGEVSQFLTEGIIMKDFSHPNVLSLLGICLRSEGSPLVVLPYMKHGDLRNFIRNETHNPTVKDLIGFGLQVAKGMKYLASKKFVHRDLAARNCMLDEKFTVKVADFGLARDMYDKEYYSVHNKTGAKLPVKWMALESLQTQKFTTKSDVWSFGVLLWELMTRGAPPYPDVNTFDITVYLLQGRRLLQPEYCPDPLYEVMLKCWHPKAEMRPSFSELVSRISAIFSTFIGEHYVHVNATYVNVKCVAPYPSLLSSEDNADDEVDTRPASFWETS
Chain of Vascular endothelial growth factor receptor 2 (P35968 whole entry): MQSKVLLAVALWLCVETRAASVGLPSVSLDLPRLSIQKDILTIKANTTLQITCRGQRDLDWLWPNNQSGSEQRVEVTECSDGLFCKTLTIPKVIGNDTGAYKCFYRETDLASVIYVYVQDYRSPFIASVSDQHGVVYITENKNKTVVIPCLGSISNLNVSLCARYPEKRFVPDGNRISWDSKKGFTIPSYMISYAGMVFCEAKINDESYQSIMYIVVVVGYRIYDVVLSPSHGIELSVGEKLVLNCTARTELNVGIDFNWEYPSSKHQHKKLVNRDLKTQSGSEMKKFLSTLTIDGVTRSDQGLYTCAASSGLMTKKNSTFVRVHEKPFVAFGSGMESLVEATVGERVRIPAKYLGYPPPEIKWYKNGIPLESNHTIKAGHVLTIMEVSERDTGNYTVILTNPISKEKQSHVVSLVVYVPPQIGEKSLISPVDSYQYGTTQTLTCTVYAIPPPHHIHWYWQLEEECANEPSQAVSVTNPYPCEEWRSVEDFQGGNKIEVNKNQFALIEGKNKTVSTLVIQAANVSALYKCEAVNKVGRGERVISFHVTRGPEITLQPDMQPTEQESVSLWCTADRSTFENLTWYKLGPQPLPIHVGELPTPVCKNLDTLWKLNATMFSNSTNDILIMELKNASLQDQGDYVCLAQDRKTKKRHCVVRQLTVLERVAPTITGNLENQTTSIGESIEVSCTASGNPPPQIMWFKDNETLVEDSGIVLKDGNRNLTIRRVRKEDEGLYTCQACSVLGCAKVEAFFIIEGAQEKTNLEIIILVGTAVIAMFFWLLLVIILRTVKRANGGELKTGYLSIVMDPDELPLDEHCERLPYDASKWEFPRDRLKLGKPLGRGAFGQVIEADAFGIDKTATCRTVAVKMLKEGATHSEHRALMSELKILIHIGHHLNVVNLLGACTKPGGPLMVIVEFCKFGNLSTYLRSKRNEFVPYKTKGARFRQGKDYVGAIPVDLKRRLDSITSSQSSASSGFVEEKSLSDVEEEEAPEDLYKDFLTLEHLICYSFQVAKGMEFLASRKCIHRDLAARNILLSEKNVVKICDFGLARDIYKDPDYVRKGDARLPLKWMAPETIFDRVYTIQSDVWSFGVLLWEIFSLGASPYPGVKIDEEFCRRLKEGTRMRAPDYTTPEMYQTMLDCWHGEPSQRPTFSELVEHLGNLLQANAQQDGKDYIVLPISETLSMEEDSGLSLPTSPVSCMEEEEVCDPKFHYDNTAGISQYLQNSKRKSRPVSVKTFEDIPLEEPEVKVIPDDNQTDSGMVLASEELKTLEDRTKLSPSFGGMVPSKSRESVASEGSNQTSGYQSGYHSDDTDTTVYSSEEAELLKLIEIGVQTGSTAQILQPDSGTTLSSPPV

| Compound | IC50 (Angiopoietin-1 receptor) | IC50 (Aurora kinase A) | IC50 [3] | IC50 [4] | IC50 (Aurora kinase B) | IC50 [5] | solubility [6] | AUC(0-inf) [8] | bioavailability [9] | clearance [10] | Tmax [11] | microsomal CLint at 1 µM [12] | half-life [13] | microsomal CLint at 1 µM [14] | Cmax [15] | Vd [16] | Activity [17] | IC50 (HUVEC [1]) | IC50 (HUVEC [2]) | Selectivity ratio (HUVEC [7]) |
| --- | --- | --- | --- | --- | --- | --- | --- | --- | --- | --- | --- | --- | --- | --- | --- | --- | --- | --- | --- | --- |
| COc1cc2nccc(Oc3ccc4c(C(=O)NCC(F)(F)F)cccc4c3)c2cc1OC | 25000 nM | 930 nM | 25000 nM | 20000 nM | 16 nM | 3.8 nM | – | – | – | – | – | – | – | – | – | – | – | 1140 nM | 24 nM | – |
| COc1ccc2c(Oc3ccc4c(C(N)=O)cccc4c3)ccnc2c1 | 25000 nM | 8300 nM | – | 20000 nM | 130 nM | – | – | – | – | – | – | – | – | – | – | – | – | – | 16 nM | – |
| COc1cc2nccc(Oc3ccc4c(C(=O)NC(C)(C)C)cccc4c3)c2cc1OC | 25000 nM | 3700 nM | 4300 nM | 11000 nM | – | 1500 nM | – | – | – | – | – | – | – | – | – | – | – | – | – | >100 |
| CNC(=O)c1cccc2cc(Oc3ccnc4cc(OC)c(OC)cc34)ccc12 | 25000 nM | 3600 nM | 700 nM | 20000 nM | 110 nM | – | – | – | – | – | – | – | – | – | – | – | – | 46 nM | 0.45 nM | – |
| COCCNC(=O)c1cccc2cc(Oc3ccnc4cc(OC)ccc34)ccc12 | 25000 nM | 8300 nM | – | 20000 nM | – | 28 nM | – | – | – | – | – | – | – | – | – | – | – | – | 20 nM | >100 |
| COCCCNC(=O)c1cccc2cc(Oc3ccnc4cc(OC)c(OC)cc34)ccc12 | 8300 nM | 3500 nM | 1000 nM | – | – | 4.2 nM | – | – | – | – | – | – | – | – | – | – | – | – | 7.1 nM | >100 |
| COCCNC(=O)c1cccc2cc(Oc3ncnc4cc(OC)c(OC)cc34)ccc12 | 8300 nM | 25000 nM | – | 20000 nM | 385 nM | 314 nM | – | – | – | – | – | – | – | – | – | – | Active | – | – | >100 |
| COCCNC(=O)c1cccc2cc(Oc3ccnc4cc(OC)c(C(N)=O)cc34)ccc12 | 8300 nM | 8300 nM | – | 6700 nM | 233 nM | 22 nM | – | 164 ng·h/mL | 12% | 50.8 mL/min/kg | 18 min | 95 µL/min/mg | 18.6 min | 4 µL/min/mg | 61 ng/mL | 0.751 L/kg | – | – | 0.8 nM | >100 |
| COc1cc2nccc(Oc3ccc4c(C(=O)NCC5CC5)cccc4c3)c2cc1OC | 9400 nM | 840 nM | 1100 nM | 5300 nM | 10 nM | 11 nM | – | – | – | – | – | – | – | – | – | – | – | 1140 nM | 22 nM | – |
| COc1cc2nccc(Oc3ccc4c(C(=O)NC(C)C)cccc4c3)c2cc1OC | 25000 nM | 3600 nM | 1800 nM | 20000 nM | 190 nM | 5.9 nM | – | – | – | – | – | – | – | – | – | – | – | 1140 nM | 4.4 nM | >100 |
| CCNC(=O)c1cccc2cc(Oc3ccnc4cc(OC)c(OC)cc34)ccc12 | 25000 nM | 1500 nM | 1200 nM | 20000 nM | 46 nM | 1.3 nM | – | – | – | – | – | – | – | – | – | – | – | 150 nM | 0.33 nM | >100 |

More lines, in order of falling IC50 (Angiopoietin-1 receptor), values ahead:

| IC50 (Angiopoietin-1 receptor) | IC50 (Aurora kinase A) | IC50 [3] | IC50 [4] | IC50 (Aurora kinase B) | IC50 [5] | solubility [6] | AUC(0-inf) [8] | bioavailability [9] | clearance [10] | Tmax [11] | microsomal CLint at 1 µM [12] | half-life [13] | microsomal CLint at 1 µM [14] | Cmax [15] | Vd [16] | Activity [17] | Compound | IC50 (HUVEC [1]) | IC50 (HUVEC [2]) | Selectivity ratio (HUVEC [7]) |
| --- | --- | --- | --- | --- | --- | --- | --- | --- | --- | --- | --- | --- | --- | --- | --- | --- | --- | --- | --- | --- |
| 8300 nM | 8300 nM | – | 20000 nM | – | 0.45 nM | – | – | – | – | – | – | – | – | – | – | – | COc1ccc2c(Oc3ccc4c(C(=O)NC5CC5)cccc4c3)ccnc2c1 | – | 3.4 nM | >100 |
| 8300 nM | 8300 nM | – | 20000 nM | 680 nM | – | – | – | – | – | – | – | – | – | – | – | – | COc1cc2ncnc(Oc3ccc4c(C(N)=O)cccc4c3)c2cc1OC | – | 16 nM | – |
| 7400 nM | 8300 nM | – | 20000 nM | 360 nM | 2.9 nM | – | – | – | – | – | – | – | – | – | – | – | COc1cc2ncnc(Oc3ccc4c(C(=O)NC5CC5)cccc4c3)c2cc1OC | – | 7.3 nM | >100 |
| 5300 nM | 6800 nM | – | 7400 nM | 390 nM | – | – | – | – | – | – | – | – | – | – | – | – | COc1cc2nccc(Oc3ccc4c(C(N)=O)cccc4c3)c2cc1C(N)=O | – | – | – |
| 4300 nM | 1700 nM | 1300 nM | – | – | – | – | – | – | – | – | – | – | – | – | – | – | CCCNC(=O)c1cccc2cc(Oc3ccnc4cc(OC)c(OC)cc34)ccc12 | 600 nM | 7.4 nM | – |
| 4000 nM | 440 nM | 1000 nM | 7600 nM | – | 1.3 nM | – | – | – | – | – | – | – | – | – | – | – | COc1cc2nccc(Oc3ccc4c(C(=O)NC5CCC5)cccc4c3)c2cc1OC | 1140 nM | 6.8 nM | >100 |
| 1800 nM | 4400 nM | – | 20000 nM | 185 nM | 0.37 nM | – | 900 ng·h/mL | 39% | 8.47 mL/min/kg | 40.2 min | 16 µL/min/mg | 75.6 min | 12 µL/min/mg | 715 ng/mL | 0.379 L/kg | – | COc1cc2nccc(Oc3ccc4c(C(=O)NC5CC5)cccc4c3)c2cc1C(N)=O | – | 1.2 nM | >100 |
| 1400 nM | 620 nM | 1300 nM | 3200 nM | – | 15 nM | – | – | – | – | – | – | – | – | – | – | – | COc1cc2nccc(Oc3ccc4c(C(=O)NC5CCCC5)cccc4c3)c2cc1OC | 1140 nM | 6.6 nM | >100 |
| 1100 nM | 560 nM | 2000 nM | 5000 nM | 62 nM | – | – | – | – | – | – | – | – | – | – | – | – | COc1cc2nccc(Oc3ccc4c(C(=O)NC5(C)CC5)cccc4c3)c2cc1OC | 1140 nM | 70 nM | – |
| 580 nM | 371 nM | – | – | – | – | 1.1 µg/mL (≈ 2.27 µM) | – | – | – | – | – | – | – | – | – | – | COc1cc2nccc(Oc3ccc4c(C(=O)Nc5ccc(Cl)cc5)cccc4c3)c2cc1OC | 1140 nM | 7.6 nM | – |
